# Measured values from ChEMBL document CHEMBL3351413, “Development of quinone analogues as dynamin GTPase inhibitors” (Eur J Med Chem, 2014).
# Activity calls are given as the source filed them. The rule behind the calls is not given here.
# System: not listed separately
# Experiment: Inhibition of phosphatidylserine-stimulated GTPase activity of sheep brain Dynamin 1 expressed in Sf21 cells assessed as inhibition of orthophosphate release from GTP by malachite green method
# Set-up: species or system Ovis aries
# Details: not given
# Procedure, shortened: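 DynI at 50 nM, stimulated with phosphatidylserine liposomes for 30 min. Pi release from GTP detected colorimetrically by malachite green. Compounds diluted from DMSO stocks, final DMSO at most 3.3%.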
row,SMILES,IC50
1,O=C1C=C(Nc2ccccc2Br)C(=O)C=C1Nc1ccccc1Br,387 µM
2,O=C(O)c1ccccc1NC1=CC(=O)c2ccccc2C1=O,314 µM
3,O=C1C=C(NCc2ccccc2)C(=O)C=C1NCc1ccccc1,273 µM
4,O=C1C=C(Nc2cccc(O)c2)C(=O)c2ccccc21,109 µM
5,O=C1C=C(Nc2ccc(CO)cc2)C(=O)C=C1Nc1ccc(CO)cc1,21.5 µM
6,O=C1C=C(NCCO)C(=O)C=C1NCCO,116 µM
7,O=C1C=C(NCc2ccc(O)cc2)C(=O)C=C1NCc1ccc(O)cc1,112 µM
8,O=C1C=C(Nc2ccccc2C(=O)O)C(=O)C=C1Nc1ccccc1C(=O)O,50.2 µM
9,O=C1C=C(Nc2cccc(C(=O)O)c2)C(=O)C=C1Nc1cccc(C(=O)O)c1,25.4 µM
10,COc1ccc(NC2=CC(=O)C(Nc3ccc(OC)cc3)=CC2=O)cc1,> 300 µM
11,CCCCCCNC1=CC(=O)C(NCCCCCC)=CC1=O,> 300 µM
12,O=C1C=C(Nc2ccc(C(=O)O)cc2)C(=O)C=C1Nc1ccc(C(=O)O)cc1,10.6 µM
13,CN(C)CCNC1=CC(=O)C(NCCN(C)C)=CC1=O,> 300 µM
14,O=C1C=C(Nc2cccc(O)c2)C(=O)C=C1Nc1cccc(O)c1,57.9 µM
15,O=C1C=C(NCc2ccc(C(=O)O)cc2)C(=O)C=C1NCc1ccc(C(=O)O)cc1,29 µM
16,O=C1C=C(Nc2ccc(CO)cc2)C(=O)c2ccccc21,29.5 µM
17,O=C1C=C(Nc2ccc(O)cc2)C(=O)c2ccccc21,22.4 µM
18,COc1ccc(CNC2=CC(=O)C(NCc3ccc(OC)cc3)=CC2=O)cc1,170 µM
19,O=C1C=C(Nc2cccc(CO)c2)C(=O)c2ccccc21,30.3 µM
20,O=C1C=C(NCc2ccc(O)cc2)C(=O)c2ccccc21,150 µM
21,O=C1C=C(Nc2ccccc2CO)C(=O)C=C1Nc1ccccc1CO,> 300 µM
22,O=C1C=C(NCCCBr)C(=O)C=C1NCCCBr,58 µM
23,O=C1C=C(Nc2ccc(O)cc2)C(=O)C=C1Nc1ccc(O)cc1,11.1 µM
24,COc1cccc(NC2=CC(=O)C(Nc3cccc(OC)c3)=CC2=O)c1,> 300 µM

# Molecular target: T1, Dynamin-2 (Rattus norvegicus) (UniProt P39052)
# T1 sequence (whole entry): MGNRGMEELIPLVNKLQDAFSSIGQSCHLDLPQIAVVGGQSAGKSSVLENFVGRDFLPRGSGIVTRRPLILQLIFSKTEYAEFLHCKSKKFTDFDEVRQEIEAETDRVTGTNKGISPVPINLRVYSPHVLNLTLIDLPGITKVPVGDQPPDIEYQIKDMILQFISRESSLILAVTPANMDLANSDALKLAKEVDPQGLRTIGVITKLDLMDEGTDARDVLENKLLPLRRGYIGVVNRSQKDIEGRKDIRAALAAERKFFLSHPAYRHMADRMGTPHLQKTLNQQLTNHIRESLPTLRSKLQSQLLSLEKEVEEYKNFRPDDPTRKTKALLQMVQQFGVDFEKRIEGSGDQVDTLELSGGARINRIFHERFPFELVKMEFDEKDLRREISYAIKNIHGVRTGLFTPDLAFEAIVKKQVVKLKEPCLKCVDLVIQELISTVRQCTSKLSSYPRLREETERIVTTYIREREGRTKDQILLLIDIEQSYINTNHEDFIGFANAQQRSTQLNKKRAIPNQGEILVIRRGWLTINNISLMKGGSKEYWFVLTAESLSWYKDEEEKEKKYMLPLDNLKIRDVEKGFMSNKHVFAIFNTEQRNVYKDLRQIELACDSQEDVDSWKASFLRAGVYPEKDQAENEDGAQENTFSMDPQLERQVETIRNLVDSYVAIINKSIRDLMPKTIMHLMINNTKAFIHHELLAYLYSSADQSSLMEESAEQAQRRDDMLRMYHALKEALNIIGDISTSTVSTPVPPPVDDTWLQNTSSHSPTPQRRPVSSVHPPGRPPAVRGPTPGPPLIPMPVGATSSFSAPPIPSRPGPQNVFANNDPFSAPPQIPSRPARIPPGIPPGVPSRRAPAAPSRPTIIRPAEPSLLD
# Experiment: Inhibition of phosphatidylserine-stimulated GTPase activity of recombinant rat Dynamin 2 expressed in Sf21 cells assessed as inhibition of orthophosphate release from GTP up to 300 uM by malachite green method
# Details: not given
# Procedure, shortened: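 His-6-tagged rat dynII from pIEx-6-transfected Sf21 cells (polyethylenimine, DNA:PEI 1:5, 48 h), purified on GST-Amph2-SH3-sepharose. Enzyme at 50 nM final was stimulated with phosphatidylserine liposomes for 90 min. GTP-derived Pi release was read colorimetrically with Malachite Green. Final DMSO was at most 3.3%.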
row,SMILES,inhibition
1,O=C1C=C(NCc2ccccc2)C(=O)C=C1NCc1ccccc1,inactive

# System: not listed separately
# Experiment: Inhibition of phosphatidylserine-stimulated GTPase activity of sheep brain Dynamin 1 expressed in Sf21 cells assessed as inhibition of orthophosphate release from GTP up to 300 uM by malachite green method
# Details: Ovis aries
# Procedure, shortened: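 DynI at 50 nM final was stimulated with phosphatidylserine liposomes for 30 min. Orthophosphate released from GTP was detected colorimetrically by Malachite Green. Compounds came from 30 mM DMSO stocks diluted in 50% DMSO/20 mM Tris-HCl pH 7.4; final DMSO was at most 3.3%.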
row,SMILES,inhibition
1,CCCCNC1=CC(=O)C(NCCCC)=CC1=O,inactive
2,O=C1C=C(Nc2ccccc2)C(=O)C=C1Nc1ccccc1,inactive
3,O=C1C=C(NCc2cccnc2)C(=O)C=C1NCc1cccnc1,inactive
4,O=C1C=C(NCc2ccccc2)C(=O)C=C1NCc1ccccc1,inactive
5,O=C1C=C(NCc2ccc(F)cc2)C(=O)C=C1NCc1ccc(F)cc1,inactive
6,O=C1C=C(NCCc2ccccc2)C(=O)C=C1NCCc1ccccc1,inactive
7,O=C1C=C(NCCO)C(=O)c2ccccc21,inactive
8,O=C1C=C(NCc2ccc(Br)cc2)C(=O)C=C1NCc1ccc(Br)cc1,inactive
9,CC(C)CCNC1=CC(=O)C(NCCC(C)C)=CC1=O,inactive
10,CCNC1=CC(=O)C(NCC)=CC1=O,inactive
11,COCCNC1=CC(=O)C(NCCOC)=CC1=O,inactive
12,O=C1C=C(Nc2ccccc2)C(=O)c2ccccc21,inactive
13,COc1ccccc1NC1=CC(=O)C(Nc2ccccc2OC)=CC1=O,inactive
14,CCCCCNC1=CC(=O)C(NCCCCC)=CC1=O,inactive
15,O=C1C=C(Nc2cccc(CO)c2)C(=O)C=C1Nc1cccc(CO)c1,inactive
16,O=C1C=C(NCCCO)C(=O)C=C1NCCCO,inactive
17,O=C(O)c1ccc(NC2=CC(=O)c3ccccc3C2=O)cc1,inactive
18,Cc1ccccc1NC1=CC(=O)C(Nc2ccccc2C)=CC1=O,inactive
19,COCCCNC1=CC(=O)C(NCCCOC)=CC1=O,inactive
20,O=C1C=C(NCCCCO)C(=O)C=C1NCCCCO,inactive
21,O=C1C=C(NCc2ccccc2)C(=O)c2ccccc21,inactive
22,COc1ccc(CNC2=CC(=O)c3ccccc3C2=O)cc1,inactive
23,CSCCNC1=CC(=O)C(NCCSC)=CC1=O,inactive
24,O=C1C=C(NCCCO)C(=O)c2ccccc21,inactive
25,O=C1C=C(NCCCCl)C(=O)C=C1NCCCCl,inactive
26,O=C(O)c1cccc(NC2=CC(=O)c3ccccc3C2=O)c1,inactive
27,Cc1ccc(CNC2=CC(=O)C(NCc3ccc(C)cc3)=CC2=O)cc1,inactive
28,O=C1C=C(NCc2ccc(Cl)cc2)C(=O)C=C1NCc1ccc(Cl)cc1,inactive
29,CCCNC1=CC(=O)C(NCCC)=CC1=O,inactive
30,C=CCNC1=CC(=O)C(NCC=C)=CC1=O,inactive

# Molecular target: T2, Dynamin-2 (Rattus norvegicus, UniProt P39052)
# T2 sequence (P39052 whole entry): T1 sequence (whole entry)
# Experiment: Inhibition of phosphatidylserine-stimulated GTPase activity of recombinant rat Dynamin 2 expressed in Sf21 cells assessed as inhibition of orthophosphate release from GTP by malachite green method
# Details: not given
# Procedure, shortened: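 His-6-tagged rat dynII expressed in Sf21 cells after polyethylenimine transfection (48 h), purified on GST-Amph2-SH3-sepharose. Enzyme at 50 nM, stimulated with phosphatidylserine liposomes for 90 min. Pi release from GTP read colorimetrically with malachite green. Final DMSO at most 3.3%.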
row,SMILES,IC50
1,O=C1C=C(Nc2cccc(C(=O)O)c2)C(=O)C=C1Nc1cccc(C(=O)O)c1,14.7 µM
2,O=C1C=C(Nc2ccc(C(=O)O)cc2)C(=O)C=C1Nc1ccc(C(=O)O)cc1,9.1 µM
3,O=C1C=C(Nc2cccc(O)c2)C(=O)C=C1Nc1cccc(O)c1,43.7 µM
4,O=C1C=C(Nc2ccc(O)cc2)C(=O)C=C1Nc1ccc(O)cc1,23.6 µM

# System: not listed separately
# Experiment: Competitive inhibition of phosphatidylserine-stimulated GTPase activity of sheep brain Dynamin 1 expressed in Sf21 cells by Lineweaver-Burk plot method in presence of Mg2+ and GTP
# Details: Ovis aries
row,SMILES,inhibition
1,O=C1C=C(Nc2ccc(CO)cc2)C(=O)C=C1Nc1ccc(CO)cc1,Active

# Molecular target: T3, Dynamin-1 (Homo sapiens) (UniProt Q05193)
# T3 sequence (whole entry): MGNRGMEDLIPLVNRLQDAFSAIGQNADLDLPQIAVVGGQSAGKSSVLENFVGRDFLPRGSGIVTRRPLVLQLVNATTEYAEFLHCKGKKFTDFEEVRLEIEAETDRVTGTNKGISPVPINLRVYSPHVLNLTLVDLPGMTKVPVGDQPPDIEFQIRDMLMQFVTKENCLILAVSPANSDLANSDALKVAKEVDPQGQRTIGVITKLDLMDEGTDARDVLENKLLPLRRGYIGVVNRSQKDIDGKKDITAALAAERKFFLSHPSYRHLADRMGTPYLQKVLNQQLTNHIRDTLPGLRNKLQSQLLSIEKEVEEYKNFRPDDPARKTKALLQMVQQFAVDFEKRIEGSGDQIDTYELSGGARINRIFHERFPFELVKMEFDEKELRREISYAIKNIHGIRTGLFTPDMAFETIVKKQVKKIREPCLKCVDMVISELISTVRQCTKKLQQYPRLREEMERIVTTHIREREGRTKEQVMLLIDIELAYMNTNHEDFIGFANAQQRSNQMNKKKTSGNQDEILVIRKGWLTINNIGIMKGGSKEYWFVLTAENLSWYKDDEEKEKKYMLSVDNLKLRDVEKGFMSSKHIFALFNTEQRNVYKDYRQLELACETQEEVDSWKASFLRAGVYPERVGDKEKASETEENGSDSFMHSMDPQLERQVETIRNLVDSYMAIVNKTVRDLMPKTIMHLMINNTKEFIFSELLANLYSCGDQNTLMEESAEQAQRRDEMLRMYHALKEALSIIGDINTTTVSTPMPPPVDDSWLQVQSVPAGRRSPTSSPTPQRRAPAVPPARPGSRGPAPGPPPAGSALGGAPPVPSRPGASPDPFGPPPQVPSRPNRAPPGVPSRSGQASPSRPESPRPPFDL
# Experiment: Inhibition of Dynamin 1 in serum-starved human U2OS cells assessed as inhibition of clathrin-mediated Alexa-495-cojugated transferrin uptake pretreated up to 300 uM for 30 mins by high-content imaging method
# Assay type: cell-based
# Details: not given
# Procedure, shortened: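 U2OS cells plated on fibronectin-coated glass to 70–80% confluency and serum-starved overnight (16 h). Pretreated with compound or 1% DMSO vehicle for 30 min, then given fluorescent transferrin for 8 min at 37 °C.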
row,SMILES,inhibition
1,O=C1C=C(Nc2cccc(O)c2)C(=O)C=C1Nc1cccc(O)c1,inactive
